pIC50: −log10 of the molar value. In brackets after ≈: the same amount, converted by molar mass.
Columns and labels:
[1] = tested on: PANC-1; assay: Cytotoxicity against human PANC1 cells at 0.001 ug/ml relative to control; type: functional
[2] = Cytotoxicity against human MEXF 276L cells; type: functional, cell-based; settings: MEXF276L
Summary of the method: (§1)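 Monolayer cell survival and proliferation assay run across a panel of 36 human tumor cell lines, with IC50 determined from the resulting growth data.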

[3] = tested on: SF-268; assay: Cytotoxicity against human SF268 cells at 0.001 ug/ml relative to control; type: functional
[4] = Cytotoxicity against human MEXF 520L cells; type: functional, cell-based; summary of the method: as §1
[5] = Cytotoxicity against human LXFL 1121L cells at 0.01 ug/ml relative to control; type: functional
[6] = tested on: OVCAR-3; assay: Cytotoxicity against human OVCAR3 cells at 0.01 ug/ml relative to control; type: functional
[7] = tested on: T-24; assay: Cytotoxicity against human T24 cells at 1 ug/ml relative to control; type: functional
[8] = Cytotoxicity against human GXF251L cells at 1 ug/ml relative to control; type: functional
[9] = Cytotoxicity against human PC3M cells at 10 ug/ml relative to control; type: functional, PC-3M
[10] = Cytotoxicity against human LXFL 529L cells at 0.001 ug/ml relative to control; type: functional
[11] = Cytotoxicity against human UXF 1138L cells at 1 ug/ml relative to control; type: functional
[12] = Cytotoxicity against human UXF 1138L cells; type: functional, cell-based; summary of the method: as §1
[13] = tested on: DU-145; assay: Cytotoxicity against human DU145 cells; type: functional, cell-based
Summary of the method: (§2)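 Monolayer cell survival and proliferation assay, run within a panel of 36 human tumor cell lines; IC50 determined per cell line.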

[14] = tested on: CWR22R; assay: Cytotoxicity against human 22Rv1 cells at 10 ug/ml relative to control; type: functional
[15] = Cytotoxicity against human GXF251L cells at 10 ug/ml relative to control; type: functional
[16] = Cytotoxicity against human PXF 1752L cells; type: functional, cell-based; summary of the method: as §1
[17] = Cytotoxicity against human LXFL 1121L cells at 10 ug/ml relative to control; type: functional
[18] = Cytotoxicity against human OVXF 1619L cells at 1 ug/ml relative to control; type: functional
[19] = tested on: T-24; assay: Cytotoxicity against human T24 cells at 0.01 ug/ml relative to control; type: functional
[20] = Cytotoxicity against human GXF251L cells; type: functional, cell-based; settings: GXF 251L; summary of the method: as §2
[21] = Cytotoxicity against human MEXF 394NL cells; type: functional, cell-based; summary of the method: as §1
[22] = tested on: HT-29; assay: Cytotoxicity against human HT-29 cells at 1 ug/ml relative to control; type: functional
[23] = Cytotoxicity against human MEXF 394NL cells at 10 ug/ml relative to control; type: functional
[24] = Cytotoxicity against human RXF 393NL cells at 0.01 ug/ml relative to control; type: functional
[25] = tested on: CWR22R; assay: Cytotoxicity against human 22Rv1 cells at 0.01 ug/ml relative to control; type: functional
[26] = Cytotoxicity against human OVXF 1619L cells; type: functional, cell-based; summary of the method: as §1
[27] = tested on: CWR22R; assay: Cytotoxicity against human 22Rv1 cells at 0.1 ug/ml relative to control; type: functional
[28] = Cytotoxicity against human MAXF 401NL cells at 0.01 ug/ml relative to control; type: functional
[29] = Cytotoxicity against human OVXF 899L cells at 10 ug/ml relative to control; type: functional
[30] = Cytotoxicity against human LXFA 629L cells at 0.01 ug/ml relative to control; type: functional
[31] = Cytotoxicity against human LXFL 529L cells at 10 ug/ml relative to control; type: functional
[32] = Cytotoxicity against human LXFL 1121L cells at 1 ug/ml relative to control; type: functional
[33] = tested on: DU-145; assay: Cytotoxicity against human DU145 cells at 0.001 ug/ml relative to control; type: functional
[34] = Cytotoxicity against human MEXF 462NL cells at 0.01 ug/ml relative to control; type: functional
[35] = Cytotoxicity against human HNXF 536L cells at 0.1 ug/ml relative to control; type: functional
[36] = Cytotoxicity against human BXF 1218L cells; type: functional, cell-based; summary of the method: as §2
[37] = Cytotoxicity against human RXF 393NL cells at 0.1 ug/ml relative to control; type: functional
[38] = tested on: MCF7; assay: Cytotoxicity against human MCF7 cells at 0.1 ug/ml relative to control; type: functional
[39] = tested on: MCF7; assay: Cytotoxicity against human MCF7 cells at 10 ug/ml relative to control; type: functional
[40] = Cytotoxicity against human PAXF 1657L cells at 0.1 ug/ml relative to control; type: functional
[41] = Cytotoxicity against human MEXF 276L cells at 0.1 ug/ml relative to control; type: functional, MEXF276L
[42] = Cytotoxicity against human RXF 1781L cells at 0.1 ug/ml relative to control; type: functional
[43] = Cytotoxicity against human LXFA 289L cells at 0.1 ug/ml relative to control; type: functional
[44] = Cytotoxicity against human LXFA 289L cells at 1 ug/ml relative to control; type: functional
[45] = Cytotoxicity against human PAXF 1657L cells at 1 ug/ml relative to control; type: functional
[46] = Cytotoxicity against human MEXF 520L cells at 10 ug/ml relative to control; type: functional
[47] = tested on: NCI-H460; assay: Cytotoxicity against human H460 cells at 0.01 ug/ml relative to control; type: functional
[48] = Cytotoxicity against human LXFA 289L cells at 0.001 ug/ml relative to control; type: functional
[49] = tested on: LNCaP; assay: Cytotoxicity against human LNCAP cells at 10 ug/ml relative to control; type: functional
[50] = Cytotoxicity against human MEXF 394NL cells at 0.01 ug/ml relative to control; type: functional

Work on `C=C1[C@@H](O)[C@H]2O[C@@]2(C[C@H]2C(C)=CC[C@H]3C(C)(C)CCC[C@]23C)[C@@H](O)[C@H]1O` [EPOXYPHOLAMIN D] yielded an Activity [1] of 90%, a pIC50 [2] of 5.33 and an IC70 [2] of 5.54 µg/mL (≈ 15.3 µM). The IC90 [2] was 18.1 µg/mL (≈ 49.8 µM), the Activity [3] was 106% and the pIC50 [4] was 5.12. For the same compound, the IC70 [4] was 4.91 µg/mL (≈ 13.6 µM), the IC90 [4] was 8.68 µg/mL (≈ 23.9 µM) and the Activity [5] was 135%. The Activity [6] was 98%, the Activity [7] was 126% and the Activity [8] was 41%. For the same compound, the Activity [9] was 5%, the Activity [10] was 99% and the Activity [11] was 72%. It also gave a pIC50 [12] of 5.21, an IC70 [12] of 4.64 µg/mL (≈ 12.8 µM) and an IC90 [12] of 9.64 µg/mL (≈ 26.6 µM). The pIC50 [13] was 5.05, the IC70 [13] was 5.88 µg/mL (≈ 16.2 µM) and the IC90 [13] was 10.6 µg/mL (≈ 29.3 µM). The Activity [14] was 11%, the Activity [15] was 16% and the pIC50 [16] was 5.64. The IC70 [16] was 3.05 µg/mL (≈ 8.42 µM), the IC90 [16] was 12.3 µg/mL (≈ 34 µM) and the Activity [17] was 5%. The Activity [18] was 103%, the Activity [19] was 97% and the pIC50 [20] was 5.68. The IC70 [20] was 2.75 µg/mL (≈ 7.6 µM), the IC90 [20] was 17.4 µg/mL (≈ 47.9 µM) and the pIC50 [21] was 5.17. The IC70 [21] was 4.64 µg/mL (≈ 12.8 µM), the IC90 [21] was 8.8 µg/mL (≈ 24.3 µM) and the Activity [22] was 121%. The Activity [23] was 6%, the Activity [24] was 126% and the Activity [25] was 81%. It also gave a pIC50 [26] of 4.99, an IC70 [26] of 6.09 µg/mL (≈ 16.8 µM) and an IC90 [26] of 10 µg/mL (≈ 27.6 µM). For the same compound, the Activity [27] was 90%, the Activity [28] was 110% and the Activity [29] was 12%. It also gave an Activity [30] of 87%, an Activity [31] of 14% and an Activity [32] of 97%. It also gave an Activity [33] of 91%, an Activity [34] of 122% and an Activity [35] of 98%. The pIC50 [36] was 5.84, the IC70 [36] was 0.969 µg/mL (≈ 2.67 µM) and the IC90 [36] was > 10 µg/mL. The Activity [37] was 134%, the Activity [38] was 96% and the Activity [39] was 5%. For the same compound, the Activity [40] was 92%, the Activity [41] was 98% and the Activity [42] was 98%. The Activity [43] was 106%, the Activity [44] was 102% and the Activity [45] was 73%. It also gave an Activity [46] of 5%, an Activity [47] of 98% and an Activity [48] of 98%. For the same compound, the Activity [49] was 27% and the Activity [50] was 85%.

Reference: ChEMBL document CHEMBL1649383, “Mode of action of epoxyphomalins A and B and characterization of related metabolites from the marine-derived fungus Paraconiothyrium sp” (J Nat Prod, 2010)
